# UCH37 inh: inhibitors of human deubiquitinating enzyme UCH37. purified proteasome/UCH37, Ub-AMC cleavage fluorescence. inhibition, % (no concentration beside the values). 330,000 compounds, 0.33% hits;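 active = mean inhibition over replicate wells above about 20%, limit read from the data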;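 note: 0% = compound-free wells with enzyme and 100% = wells lacking proteasome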
#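 Material: Human UCH37 enzyme supplied as purified proteasome complex | Schedule: 30 min compound-proteasome preincubation then 25 min substrate reaction, room temperature | Detection: AMC fluorescence from Ub-AMC cleavage, excitation 355 nm, emission 460 nm | Benchmarks: Wells without proteasome as full block, compound-free enzyme plus substrate as uninhibited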
# TDP2 absorb: TDP2 (human) inhibition, absorbance primary screen; O95551; inhibition, % at 12.8 µM; AID 720702; 370,000 compounds, 0.34% hits; recombinant TDP2, T5PNP hydrolysis, p-nitrophenol absorbance 415 nm;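 active = inhibition above the mean of all tested compounds plus 3 SD, set per campaign, cut at about 25% in these data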;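 note: 0% = DMSO with enzyme and 100% = buffer with substrate but no TDP2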
#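 Test system: human TDP2 enzyme; Input: 120 nM TDP2 per well; Buffer or medium: Mg2+-containing Tris-HCl buffer, pH 7.5; Reagent: 5 mM T5PNP; Dosing: 12.8 µM single point, 1% DMSO; Incubation: reaction 2 h, 37 °C; Detection: p-Nitrophenol epi absorbance; Read-out: % inhibition relative to enzyme-containing and enzyme-free wells; Replicates: single well per compound.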
# Fh CTSL1 inh: counter-screen for PFM18AAP inhibitors: inhibitors of F. hepatica cathepsin L1; AID 1906; recombinant F. hepatica cathepsin L1, Z-Leu-Arg-MCA fluorescence; 300,000 compounds, 0.49% hits; inhibition, % at 5.96 µM;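 active = inhibition above the mean of all tested compounds plus 3 SD, set per screening campaign, cut at about 17% in these data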;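 note: 0% = plate median of test compound wells and 100% = 1 µM Z-Phe-Ala-diazomethylketone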
# PAD4 FP inh: PAD4 (human) enzyme inhibition. recombinant PAD4, RCA probe fluorescence polarization. inhibition, % at 6.36 µM. 330,000 compounds, 0.41% hits;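 active = percent inhibition above a cutoff equal to the mean of all tested compounds plus 3 SD, cut at about 15% in these data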;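 note: 0% = PAD4 with RCA probe and DMSO and 100% = probe without PAD4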
# Target sequence (Q9UM07 whole entry, looked up): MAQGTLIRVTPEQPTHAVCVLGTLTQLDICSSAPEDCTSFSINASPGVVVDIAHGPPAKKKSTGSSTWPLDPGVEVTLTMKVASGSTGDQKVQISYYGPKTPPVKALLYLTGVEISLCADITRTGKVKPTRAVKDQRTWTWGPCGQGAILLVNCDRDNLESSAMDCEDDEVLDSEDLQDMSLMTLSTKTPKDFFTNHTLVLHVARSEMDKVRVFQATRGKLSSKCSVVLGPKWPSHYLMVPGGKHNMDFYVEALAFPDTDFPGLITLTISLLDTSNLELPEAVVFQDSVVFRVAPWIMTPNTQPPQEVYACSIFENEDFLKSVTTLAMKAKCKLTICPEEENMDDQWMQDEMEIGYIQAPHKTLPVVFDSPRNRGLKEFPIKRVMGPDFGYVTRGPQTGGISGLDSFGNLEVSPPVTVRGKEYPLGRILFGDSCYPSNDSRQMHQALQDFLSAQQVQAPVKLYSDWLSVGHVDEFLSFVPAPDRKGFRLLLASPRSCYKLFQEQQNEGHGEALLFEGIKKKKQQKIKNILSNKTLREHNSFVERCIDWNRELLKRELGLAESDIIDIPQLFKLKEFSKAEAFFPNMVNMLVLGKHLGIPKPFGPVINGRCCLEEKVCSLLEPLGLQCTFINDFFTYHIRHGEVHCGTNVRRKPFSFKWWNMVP
# HKDC1 inh: HKDC1 (human) hexokinase inhibition; Q2TB90; recombinant HKDC1, G6PDH/diaphorase resazurin coupled fluorescence; inhibition, % at 20 µM; 340,000 compounds, 0.16% hits; AID 493160;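 active = inhibition above about 35% when tested at 20 µM, limit read from the data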;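 note: plate controls were DMSO wells with enzyme for no effect and DMSO wells lacking enzyme for full effect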
#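 Material – in-house recombinant HK5 (HKDC1) enzyme · Quantity – HKDC1 at 5 µg/mL · Buffer or medium – pH 8.0 Tris buffer with 10 mM MgCl2 · Reagent – glucose with 1 mM ATP · Dosing – single 20 µM dose · Times – reaction time 90 min, room temperature, protected from light · Technique – resorufin fluorescence at 613 nm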
# GSTO1 inh: GSTO1 inhibition, counter-screen for RBBP9 inhibitors. P78417. recombinant GSTO1, activity-based probe fluorescence polarization. inhibition, % at 5.96 µM. 300,000 compounds, 1.1% hits. AID 1974;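 active = inhibition above the campaign mean inhibition plus 3 SD, cut at about 35% in these data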;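 note: 0% = GSTO1-1 with DMSO and 100% = wells lacking GSTO1-1 enzyme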
# GSTO1 inh conf: confirmation of human GSTO1 inhibitors | shares compounds with GSTO1 inh | recombinant GSTO1, probe fluorescence polarization | inhibition, % at 5.96 µM | 2,400 compounds, 54% hits;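 active = inhibition above the primary screen's cutoff, its mean inhibition plus 3 SD, cut at about 35% in these data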;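 note: loss of polarization as inhibitors block binding of rhodamine sulfonate ester activity probe; 0% = GSTO1 with DMSO and 100% = wells lacking GSTO1 enzyme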
# An asterisk follows results filed as active; i = inactive; . = no result given. Only some compounds are listed: those with a hit (about 1.6% of all), similar ones and a draw of the others.
SMILES,UCH37 inh,TDP2 absorb,Fh CTSL1 inh,PAD4 FP inh,HKDC1 inh,GSTO1 inh,others
COc1c(N2CCN[C@H](C)C2)c(F)cc2c(=O)c(C(=O)O)cn(C3CC3)c12,-164,.,-5,-3,-7,2,
S=C(NN=Cc1ccc2c(c1)OCO2)NC1CC2CCC1C2 (centres undefined),2,.,.,.,.,.,
COc1cc(/C=N/NS(=O)(=O)c2ccc(C(C)(C)C)cc2)cc([N+](=O)[O-])c1O,.,-13,5,-1,-7,50*,GSTO1 inh conf=64*
Clc1ccccc1C1Nc2cccc3cccc(c23)N1,0,11,-4,-2,11,43*,GSTO1 inh conf=8
Cc1ccc(C(=O)NNC(=O)c2ccccc2)cc1S(=O)(=O)N1CCCCC1,0,6,.,-2,-5,.,
CC1=CCC(C(C)(C)NC(=O)c2ccccc2)CC1=NO (centres undefined),0,.,.,.,.,.,
Cc1ccc2[nH]c3c(c2c1)CCCC3NC(=O)CCl (centres undefined),.,.,11,-5,6,93*,GSTO1 inh conf=99*
CCN(c1ccc(NC(=O)COC(=O)CCC(=O)c2ccc(F)cc2)cc1)C(C)C,1,-3,-36,-3,4,38*,GSTO1 inh conf=24
c1ccc2c(c1)-c1cccc3c1c-2cc1ccccc13,.,.,.,-2,.,.,
CC1CCN(CCCn2c(=S)[nH]c3c(sc4ccccc43)c2=O)CC1,4,1,3,0,-6,4,
CCOc1ccc(C=NNC(=O)c2[nH]ncc2Br)c(O)c1,-4,.,.,.,.,.,
COc1ccccc1C(=O)Nc1nc(-c2cccs2)c(NC(C)=O)s1,-48,-6,5,1,2,39*,GSTO1 inh conf=8
O=S(=O)(Nc1ccncc1)c1cc(Cl)ccc1Cl,-1,1,0,-1,-2,-6,
CCOC(=O)c1ccc2c(c1)C1C=CCC1C(C(=O)O)N2 (centres undefined),13,.,8,-1,.,52*,GSTO1 inh conf=39*
CC(=NNc1cccc([N+](=O)[O-])c1)c1cc(F)ccc1O,7,.,.,.,.,.,
O=C(NC1=C(Nc2ccc(Cl)cc2)C(=O)c2ccccc2C1=O)c1ccccc1,9,5,7,-18,5,32,
COc1ccc(C=NNc2nc(N3CCCCC3)nc(N3CCCCC3)n2)cc1[N+](=O)[O-],5,.,.,.,.,.,
CNc1ccc(Br)cc(C(=O)/C=C/c2ccc(OC)cc2)c1=O,7,-7,3,-4,12,28,
Cc1nn(CCC#N)c(NC(=O)c2ccc(Cl)cc2)c1P(=O)(Nc1ccc([N+](=O)[O-])cc1)N1CCOCC1 (centres undefined),8,6,2,-3,-8,-2,
C/C(=C\C(=O)c1ccccc1)Nc1ccc(O)cc1,6,21,-10,50*,4,78*,GSTO1 inh conf=8
CCCS/C(N)=N/N=Cc1cc(C)ccc1O,5,.,.,.,.,.,
CN(C)c1cccc(NC(=O)c2cccc3ccccc23)c1,1,10,1,-3,2,38*,GSTO1 inh conf=5
OC(CNCc1ccccc1)Cn1ccc2ccccc21 (centres undefined),-1,-3,1,1,-10,3,
O=[N+]([O-])c1cccc(C=NNC2CCS(=O)(=O)C2)c1 (centres undefined),2,.,.,.,.,.,
O=S(=O)(O)c1cccc2cccc(Nc3ccccc3)c12,-34,13,8,2,10,38*,
COC(=O)CCC(=O)OC1(C)C(=O)C=C2C=C(C3CC3)N(Cc3ccc4c(c3)OCO4)C=C2C1=O (centres undefined),.,16,-10,0,24,44*,GSTO1 inh conf=16
COC(=O)CCCC1=CC2=CC(=O)C(C)(OC(=O)c3cnc4ccccc4n3)C(=O)C2=CO1 (centres undefined),.,.,1,32*,.,38*,

# Assay outcomes from PubChem BioAssay.
